bCat KO growth – primary screen for growth suppressors in beta-catenin knockout HCT116 cells (colon tumor, human). viability, % at 10 µM. 1.5% of 140,000 active. HCT116 beta-catenin knockout viability, CellTiter-Glo, 60 h; active compounds read low. AID 818, 2007;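 active = viability at or under a set limit, the compound median less 4 SD, cut at about 6% in these data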;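 also: 0% = Hyamine 1622 control at 20 µM and 100% = untreated cell control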
Cav3 T inh – Cav3.2 calcium influx blockers – cell-based, Fluo-4 calcium fluorescence, FDSS, MLSMR library, primary screen. B-score at 10 µM. Voltage-dependent T-type calcium channel subunit alpha-1H (Homo sapiens), O95180. 4% of 100,000 active. Cav3.2-expressing cells; active compounds read low. AID 449739, 2010;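 active = single-dose well whose peak fluorescence ratio is a statistical outlier from its plate by either plate-standardised score or position-corrected B-score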
Target sequence (O95180 whole entry, looked up): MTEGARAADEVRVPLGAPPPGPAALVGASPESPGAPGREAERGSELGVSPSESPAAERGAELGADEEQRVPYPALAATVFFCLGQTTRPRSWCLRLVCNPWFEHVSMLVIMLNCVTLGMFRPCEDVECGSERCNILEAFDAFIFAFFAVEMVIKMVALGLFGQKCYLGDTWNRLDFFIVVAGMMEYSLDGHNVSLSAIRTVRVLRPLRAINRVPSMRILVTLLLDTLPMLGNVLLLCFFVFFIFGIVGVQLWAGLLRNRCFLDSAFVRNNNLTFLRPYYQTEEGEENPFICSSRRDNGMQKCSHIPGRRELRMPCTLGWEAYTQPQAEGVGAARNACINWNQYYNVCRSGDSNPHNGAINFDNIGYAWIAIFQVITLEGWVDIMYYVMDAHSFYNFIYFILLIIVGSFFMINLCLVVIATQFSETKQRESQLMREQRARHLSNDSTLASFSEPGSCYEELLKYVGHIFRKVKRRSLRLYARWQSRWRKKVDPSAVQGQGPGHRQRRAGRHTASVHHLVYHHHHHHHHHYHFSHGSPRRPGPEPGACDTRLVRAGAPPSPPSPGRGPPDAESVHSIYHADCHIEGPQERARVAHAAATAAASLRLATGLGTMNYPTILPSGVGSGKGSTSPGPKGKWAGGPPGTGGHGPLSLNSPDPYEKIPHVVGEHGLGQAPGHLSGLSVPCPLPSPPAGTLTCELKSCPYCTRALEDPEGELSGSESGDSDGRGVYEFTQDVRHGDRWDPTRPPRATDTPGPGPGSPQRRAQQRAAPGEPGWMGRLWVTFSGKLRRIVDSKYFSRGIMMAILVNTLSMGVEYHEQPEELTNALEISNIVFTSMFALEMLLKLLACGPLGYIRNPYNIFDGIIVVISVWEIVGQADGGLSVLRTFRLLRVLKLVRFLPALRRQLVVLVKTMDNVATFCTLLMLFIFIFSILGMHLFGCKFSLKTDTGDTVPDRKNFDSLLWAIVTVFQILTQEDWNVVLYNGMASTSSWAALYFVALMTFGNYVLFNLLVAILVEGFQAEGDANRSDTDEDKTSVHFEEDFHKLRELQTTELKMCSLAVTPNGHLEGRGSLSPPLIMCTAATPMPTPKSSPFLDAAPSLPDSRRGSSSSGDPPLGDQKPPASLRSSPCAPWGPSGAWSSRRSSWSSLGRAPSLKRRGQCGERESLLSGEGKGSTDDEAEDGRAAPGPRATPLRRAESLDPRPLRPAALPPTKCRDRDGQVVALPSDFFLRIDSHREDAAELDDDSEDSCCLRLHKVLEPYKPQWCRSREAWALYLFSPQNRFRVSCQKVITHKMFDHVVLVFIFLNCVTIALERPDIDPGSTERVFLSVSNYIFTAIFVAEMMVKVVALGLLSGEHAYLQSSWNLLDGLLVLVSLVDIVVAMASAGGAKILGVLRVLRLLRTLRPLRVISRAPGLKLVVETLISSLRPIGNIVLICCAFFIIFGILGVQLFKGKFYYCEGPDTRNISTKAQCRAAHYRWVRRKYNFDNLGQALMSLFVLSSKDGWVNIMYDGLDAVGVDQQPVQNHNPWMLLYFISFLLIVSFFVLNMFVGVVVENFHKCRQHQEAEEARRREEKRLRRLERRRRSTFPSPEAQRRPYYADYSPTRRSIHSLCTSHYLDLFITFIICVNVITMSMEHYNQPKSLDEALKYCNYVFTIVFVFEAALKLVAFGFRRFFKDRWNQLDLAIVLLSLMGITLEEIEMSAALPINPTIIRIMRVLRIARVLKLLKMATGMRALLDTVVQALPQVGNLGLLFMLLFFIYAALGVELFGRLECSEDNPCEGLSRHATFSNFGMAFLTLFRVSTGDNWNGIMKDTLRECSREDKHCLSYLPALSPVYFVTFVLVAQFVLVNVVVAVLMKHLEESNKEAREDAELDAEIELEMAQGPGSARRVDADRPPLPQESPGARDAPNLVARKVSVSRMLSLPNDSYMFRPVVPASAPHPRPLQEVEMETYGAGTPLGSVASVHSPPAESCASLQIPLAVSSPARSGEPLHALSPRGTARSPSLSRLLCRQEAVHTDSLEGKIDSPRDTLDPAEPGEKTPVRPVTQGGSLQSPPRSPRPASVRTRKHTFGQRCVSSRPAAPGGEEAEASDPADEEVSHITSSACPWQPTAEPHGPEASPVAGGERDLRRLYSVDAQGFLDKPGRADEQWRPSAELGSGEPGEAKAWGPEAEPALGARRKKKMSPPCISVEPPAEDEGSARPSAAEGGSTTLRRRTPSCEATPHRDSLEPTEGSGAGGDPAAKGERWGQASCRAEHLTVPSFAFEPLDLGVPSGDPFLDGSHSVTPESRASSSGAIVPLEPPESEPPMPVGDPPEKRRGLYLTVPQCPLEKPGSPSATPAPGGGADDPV
Fibroblast inh – antiproliferative effect on LL 47 fibroblasts – human, LL 47 cells, CellTiter-Glo luminescence, primary screen; LL 47 human lung fibroblast viability, ATP luminescence; active compounds read low; 1.1% of 85,000 active; AID 719, 2007; viability, % at 10 µM;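 active = viability at or below 50% in the single dose screen; inactive = viability above 50%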;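 also: compound exposure lasted 72 h before the ATP readout; 100% = median luminescence of untreated cell-only wells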
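Assay system: human lung fibroblast line LL 47, low passage. Input: 1,150 fibroblasts seeded per well. Times: overnight cell rest, 72 h compound treatment at 37 °C. Evaluation: % viability of median cell-only signal. Technique: luminescent ATP detection, CellTiter-Glo. Control set: cell-only wells, no compound.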
HUVEC prolif 384 – inhibitors of HUVEC proliferation, primary screen, cell-based, 384-well | CellTiter-Glo luminescence, 72 h; active compounds read low | viability, % at 10 µM (by protocol) | 1.1% of 86,000 active | AID 648, 2007;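 active = viability at or below 30%; inactive = viability above 30%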;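 also: 100% = median luminescence of DMSO-only cell control wells on each plate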
HCT116 PTEN-null – growth suppression of PTEN-null HCT116, primary screen, cell-based, CellTiter-Glo; HCT116 PTEN-null viability, 60 h; active compounds read low; viability, % at 10 µM; 1.2% of 140,000 active;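 active = viability at or below a set limit, 4 SD under the median of all tested compounds, cut at about 3.7% in these data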;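 also: PTEN knockout HCT116 line with beta catenin targeted HCT116 as companion control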
H69AR growth 86K – proliferation blockers of H69AR lung cancer cells, primary screen, cell-based, human, 86K library. H69AR lung tumor viability, ATP luminescence, 72 h; active compounds read low. viability, % at 10 µM. 6% of 85,000 active. AID 598, 2007;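 active = viability at or below 40%; inactive = viability above 40%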;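 also: multidrug resistant small cell line overexpressing MRP-1 efflux transporter; 100% = mean luminescence of untreated control wells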
Numbers without * were called inactive. Hits are enriched below; roughly 7.1% of the tested compounds scored in any of these assays.

Screening CN(C)CCCNC(=O)/C(=C\c1ccc(-c2ccc(Br)cc2)o1)NC(=O)c1ccccc1 returned bCat KO growth 1.8* and HCT116 PTEN-null 1.8*.
CCOc1ccc(C2C=C(c3ccccc3)Nc3nnnn32)cc1 (stereo not drawn) was read as bCat KO growth 101, Cav3 T inh 0.16, Fibroblast inh 100, HUVEC prolif 384 59, HCT116 PTEN-null 88 and H69AR growth 86K 33*.
For Cc1ccccc1NC(=S)NC(NC(=O)COc1ccccc1)C(Cl)(Cl)Cl (stereo not drawn) the results were bCat KO growth 32, Cav3 T inh -2.8 and HCT116 PTEN-null 7.
Cc1ccc(C(=O)n2c(-c3ccccc3)cnc2SCC(=O)Nc2ccc(C)cc2C)cc1 was read as bCat KO growth 80 and HCT116 PTEN-null 83.
For COc1ccccc1CNC(=O)c1c(-c2ccccc2)nn(-c2ccccc2)c1C the results were bCat KO growth 78 and Cav3 T inh -1.9.
Cc1ccccc1CSc1ccc(-c2ccc3c(c2)OCO3)nn1 was read as bCat KO growth 99 and HCT116 PTEN-null 89.
`Cc1ccc(OCc2nc(C#N)c(NCc3ccc4c(c3)OCO4)o2)cc1` gave bCat KO growth 93, Cav3 T inh -6.5*, Fibroblast inh 94, HUVEC prolif 384 97, HCT116 PTEN-null 101 and H69AR growth 86K 107.
`CC(C)N(C(=O)c1ccccc1-c1ccccc1)C(C)C` gave bCat KO growth 72, Cav3 T inh -4.6*, Fibroblast inh 96, HUVEC prolif 384 116, HCT116 PTEN-null 72 and H69AR growth 86K 97.
`CCN1c2ccccc2-c2nc3ccccc3n2C1c1cccs1` (stereo not drawn) gave bCat KO growth 74 and HCT116 PTEN-null 71.
`CCOc1ccc(S(=O)(=O)Nc2ccccc2C(=O)NCC2CCCO2)cc1` (stereo not drawn) gave bCat KO growth 100, Cav3 T inh 1.1, Fibroblast inh 97, HUVEC prolif 384 104, HCT116 PTEN-null 88 and H69AR growth 86K 97.
NC(=O)C1(N2CCCCC2)CCN(C(=S)Nc2cccc(Cl)c2)CC1 was read as bCat KO growth 97 and HCT116 PTEN-null 86.
For CCOc1ccc(-c2[nH]ncc2Oc2cccc(OC)c2)c(O)c1 the results were bCat KO growth 87, Cav3 T inh -0.9, Fibroblast inh 93, HUVEC prolif 384 69, HCT116 PTEN-null 90 and H69AR growth 86K 18*.
COc1ccc(C(=O)N(Cc2ccccc2)Cc2cc3cc4c(cc3[nH]c2=O)OCCO4)cc1 was read as bCat KO growth 98, Cav3 T inh -2.9, Fibroblast inh 42*, HUVEC prolif 384 28*, HCT116 PTEN-null 95 and H69AR growth 86K 18*.
COc1ccc(CCN(C(=O)c2cccc(F)c2)C2CC(=O)N(c3ccc(OC)cc3)C2=O)cc1 (stereo not drawn) was read as bCat KO growth 93, Cav3 T inh -0.59 and HCT116 PTEN-null 93.
Screening CCCCOc1ccccc1NC(=O)Cn1c(-c2nonc2N)nc2ccccc21 returned bCat KO growth 1.8*, Cav3 T inh -4.2* and HCT116 PTEN-null 1.6*.
CCCN1C/C(=C/c2ccc3c(c2)OCO3)C(=O)/C(=C/c2ccc3c(c2)OCO3)C1 was read as bCat KO growth 2.0* and HCT116 PTEN-null 2.2*.
Screening COc1ccccc1-c1nnc(SCC(=O)c2ccc(C3CCCCC3)cc2)n1Cc1ccco1 returned bCat KO growth 82, Cav3 T inh -4.7*, Fibroblast inh 97, HUVEC prolif 384 54, HCT116 PTEN-null 60 and H69AR growth 86K 89.
C=CCn1c(COc2ccc(OC)cc2)nnc1SCn1nnc2ccccc2c1=O was read as bCat KO growth 92 and HCT116 PTEN-null 88.
For Cc1cc(C)c2c(=O)n(CC(=O)N3CCC(Cc4ccccc4)CC3)sc2n1 the results were bCat KO growth 1.4*, Fibroblast inh 65, HUVEC prolif 384 90, HCT116 PTEN-null 9 and H69AR growth 86K 4.8*.
For COc1ccc(N=C2S/C(=C\c3ccc(N4CCOCC4)o3)C(=O)N2CCc2c[nH]c3ccccc23)cc1 the results were bCat KO growth 1.9*, Cav3 T inh -2.7 and HCT116 PTEN-null 1.6*.
